In paper PMC5248944 (International Journal of Nanomedicine, 2017):

How the values were obtained:
[1] = assay type: physicochemical; details: 35°C, 5-FU 1.25 mg/mL in donor phase; control slope = Km
Method in brief: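 Dynamic dialysis was run at 35°C across porous cellulose (12.5 kDa cutoff). The donor held 5 mL of lyophilised-then-regenerated nanoparticles, plain drug solution, or drug with 0.25 mg/mL chitosan HCl; the receiver held 100 mL demineralised water under sink conditions. The receiver was sampled at intervals for HPLC (RP-18, 0.05 M KH2PO4/0.1% triethylamine, UV 266 nm). Ff came from the ln[(Cd/Cd0)×100]-vs-time slope; ≥3 repeats.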

[2] = Dynamic dialysis at 4°C: drug–polymer interactions in TSOH, sol state; assay type: physicochemical; details: 5-FU 1.25 mg/mL, printed value is slope ×10^3
Method in brief: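 Sol-state formulations were tested by dynamic dialysis at 4°C. The donor held 5 mL of formulation; the receiver held 100 mL of 0.08 M HCl with β-glycerophosphate. Receiver drug was measured at intervals. Each day's run order was control, two formulations, then control again on the same membrane, with a fresh membrane daily. Bound fraction was taken as 1−Ff from the log-linear slope.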

slope of straight line ± standard deviation, ln[(Cd/Cd0)×100] vs t [1]: 0.841±0.029 hours
Modulus of straight-line slope (×10^3) ± SD (n=8) [2]: 5.06±0.75 1/minutes
SMILES: O=c1[nH]cc(F)c(=O)[nH]1 [Control, 5-fluorouracil]
